Results reported in ChEMBL document CHEMBL4390654, “Microwave-assisted solid-phase synthesis of antisense acpP peptide nucleic acid-peptide conjugates active against colistin- and tigecycline-resistant E. coli and K. pneumoniae” (Eur J Med Chem, 2019).
Numbered stars: 1 amine (or outer) side, 2 acyl side, 3 side chain; on linkers, the order of the positions; unused ones are H or OH. Bridge positions count the residues as written; N and C are the ends. Square brackets hold non-standard residues; d marks the D form. Peptide text beside a SMILES is read from it. I, II: the chains in the order shown. * marks the point of attachment. X3 = CC[C@H](C)[C@@H](C(=O)*)N(C(=O)[C@H](CCCNC(=N)N)NC(=O)CCCCCNC(=O)[C@@H](N)CCCNC(=N)N)C(=O)[C@H](CCCNC(=N)N)NC(=O)CCCCCNC(=O)[C@@H](N)CCCNC(=N)N; Succinimide(1-C2H4CO,3-yl) = O=C1CC([*:1])C(=O)N1CCC(=O)[*:2]; X2 = O=C(OCCOCCN[*:1])[*:2]; Ahx = NCCCCCC(=O)O

Experiments:
Pseudomonas aeruginosa = assay: Antibacterial activity against Pseudomonas aeruginosa PAO1 assessed as reduction in microbial growth incubated for 20 hrs; type: functional; settings: PAO1, 20 h
Procedure, shortened: (§1)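 Broth microdilution MIC after a modified Hancock protocol for cationic peptides, in non-binding polystyrene plates. Inoculum ~2 × 10^5 CFU/mL in Mueller-Hinton broth with Mg²⁺ and Ca²⁺ at 4 mg/L each. Compounds dissolved in water, diluted in 0.01% acetic acid, 0.2% BSA (final), added as 10× aliquots. Covered plates incubated 20 h at 35 °C (± 2 °C) with shaking at 220 rpm. MIC read as lowest inhibiting concentration.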

Escherichia coli [1] = assay: Antibacterial activity against multi-drug resistant Escherichia coli NMI 3548/14 assessed as reduction in microbial growth incubated for 20 hrs; type: functional; settings: NMI 3548/14, 20 h
Procedure, shortened: (§2)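 Broth microdilution MIC (modified Hancock protocol) in non-binding polystyrene plates. Inoculum ~2 × 10^5 CFU/mL in Mueller-Hinton broth with Mg²⁺ and Ca²⁺ at 4 mg/L each. Compounds dissolved in water, diluted in 0.01% acetic acid/0.2% BSA (final), added as 10× stocks. Covered plates incubated 20 h at 35 °C (± 2 °C) with 220 rpm circular shaking before MIC read.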

Klebsiella pneumoniae [2] = assay: Antibacterial activity against multi-drug resistant Klebsiella pneumoniae NMI 3081/09 assessed as reduction in microbial growth incubated for 20 hrs; type: functional; settings: NMI 3081/09, 20 h; procedure, shortened: as §2
Acinetobacter baumannii = assay: Antibacterial activity against Acinetobacter baumannii ATCC 19606 assessed as reduction in microbial growth incubated for 20 hrs; type: functional; settings: ATCC 19606 = CIP 70.34 = JCM 6841, 20 h; procedure, shortened: as §1
Klebsiella pneumoniae [3] = assay: Antibacterial activity against Klebsiella pneumoniae ATCC 13883 assessed as reduction in microbial growth incubated for 20 hrs; type: functional; settings: ATCC 13883, 20 h; procedure, shortened: as §1
Escherichia coli [4] = assay: Antibacterial activity against Escherichia coli lacking a functional SbmA assessed as reduction in microbial growth incubated for 20 hrs; procedure, shortened: as §1
Escherichia coli [5] = assay: Antibacterial activity against multi-drug resistant Escherichia coli NMI 3898/15 assessed as reduction in microbial growth incubated for 20 hrs; type: functional; settings: NMI 3898/15, 20 h; procedure, shortened: as §2
Escherichia coli [6] = assay: Antibacterial activity against Escherichia coli ATCC 25922 assessed as reduction in microbial growth incubated for 20 hrs; type: functional; settings: ATCC 25922, 20 h; procedure, shortened: as §2
[7] = Hemolytic activity against RBC (unknown origin) at 100 uM; type: ADME, cell-based, Erythrocyte; settings: red blood cells (erythrocytes); read-out: Activity
Staphylococcus aureus = assay: Antibacterial activity against Staphylococcus aureus ATCC 29213 assessed as reduction in microbial growth incubated for 20 hrs; type: functional; settings: ATCC 29213, 20 h; procedure, shortened: as §1
Klebsiella pneumoniae [8] = assay: Antibacterial activity against multi-drug resistant Klebsiella pneumoniae NMI 2697/14 assessed as reduction in microbial growth incubated for 20 hrs; type: functional; settings: NMI 2697/14, 20 h; procedure, shortened: as §2

Row | SMILES | MIC (Pseudomonas aeruginosa) [µg/mL] | MIC (Escherichia coli [1]) [µg/mL] | MIC (Klebsiella pneumoniae [2]) [µg/mL] | MIC (Acinetobacter baumannii) [µg/mL] | MIC (Klebsiella pneumoniae [3]) [µg/mL] | MIC (Escherichia coli [4]) [µg/mL] | MIC (Escherichia coli [5]) [µg/mL] | MIC (Escherichia coli [6]) [µg/mL] | hemolysis at 100 µM [7] [%] | MIC (Staphylococcus aureus) [µg/mL] | MIC (Klebsiella pneumoniae [8]) [µg/mL]
1 | CC[C@@H](C)[C@@H](NC(=O)[C@@H](CCCCN)NC(=O)[C@@H]([C@H](C)CC)N(C(=O)[C@@H](CCCNC(=N)N)NC(=O)CCCCCNC(=O)[C@H](N)CCCNC(=N)N)C(=O)[C@@H](CCCNC(=N)N)NC(=O)CCCCCNC(=O)[C@H](N)CCCNC(=N)N)C(=O)N[C@H](CC(C)C)C(=O)N[C@H](Cc1ccccc1)C(=O)N[C@H](CCC(N)=O)C(=O)N[C@H](CC(N)=O)C(=O)N[C@H](CCCNC(=N)N)C(=O)N[C@H](CCCNC(=N)N)C(=O)N[C@H](CCSC)C(=O)N[C@H](CCCCN)C(=O)N[C@H](Cc1c[nH]c2ccccc12)C(=O)N[C@H](CCCCN)C(=O)N[C@H](CCCCN)C(=O)N[C@H](CSC1CC(=O)N(CCC(=O)NCCOCCOC(=O)N[C@H](CS)C(=O)N[C@@H](C(=O)N[C@H](CS)C(=O)N[C@H](C)C(=O)N[C@@H](C(=O)N[C@H](C)C(=O)N[C@H](CS)C(=O)N[C@@H](C(=O)N[C@H](CS)C(=O)N[C@@H](C(N)=O)[C@H](C)O)[C@H](C)O)[C@H](C)O)[C@H](C)O)C1=O)C(N)=O (some centres not stated) | 8 | 8 | 16 | 4 | 16 | 8 | 8 | 8 | 1.6 | 32 | 64
2 | CC[C@H](C)[C@H](NC(=O)[C@H](CCCCN)NC(=O)[C@H]([C@@H](C)CC)N(C(=O)[C@H](CCCNC(=N)N)NC(=O)CCCCCNC(=O)[C@@H](N)CCCNC(=N)N)C(=O)[C@H](CCCNC(=N)N)NC(=O)CCCCCNC(=O)[C@@H](N)CCCNC(=N)N)C(=O)N[C@@H](CC(C)C)C(=O)N[C@@H](Cc1ccccc1)C(=O)N[C@@H](CCC(N)=O)C(=O)N[C@@H](CC(N)=O)C(=O)N[C@@H](CCCNC(=N)N)C(=O)N[C@@H](CCCNC(=N)N)C(=O)N[C@@H](CCSC)C(=O)N[C@@H](CCCCN)C(=O)N[C@@H](Cc1c[nH]c2ccccc12)C(=O)N[C@@H](CCCCN)C(=O)N[C@@H](CCCCN)C(=O)N[C@@H](CS)C(=O)N[C@H](C(=O)N[C@@H](CS)C(=O)N[C@H](C(=O)N[C@H](C(=O)N[C@@H](C)C(=O)N[C@@H](CS)C(=O)N[C@@H](C)C(=O)N[C@@H](CS)C(=O)N[C@H](C(N)=O)[C@@H](C)O)[C@@H](C)O)[C@@H](C)O)[C@@H](C)O (X3-KILFQNRRMKWKKCTCTTACACT-NH2) | 32 | 8 to 16 | 16 | 16 to 32 | > 64 | 64 | 32 | 64 | < 1 | > 64 | ≥ 64
3 | CC[C@H](C)[C@H](NC(=O)[C@@H]1CCCN1C(=O)[C@H](CCCNC(=N)N)NC(=O)[C@@H]1CCCN1C(=O)[C@H](Cc1cnc[nH]1)NC(=O)[C@H](CO)NC(=O)[C@@H](NC(=O)[C@@H]1CCCN1C(=O)[C@H](CCCNC(=N)N)NC(=O)[C@@H]1CCCN1C(=O)[C@H](CO)NC(=O)[C@H](Cc1ccc(O)cc1)NC(=O)[C@@H]1CCCN1C(=O)[C@H](CCCNC(=N)N)NC(=O)[C@@H]1CCCN1C(=O)[C@H](CCCNC(=N)N)NC(=O)CCCCCNC(=O)[C@@H](N)CCCNC(=N)N)[C@@H](C)O)C(=O)N[C@@H](CCCNC(=N)N)C(=O)N[C@H](C(N)=O)C(C)C | > 64 | 32 to 64 | > 64 | 64 | > 64 | > 64 | 32 to 64 | > 64 | < 1 | > 64 | > 64
4 | CC[C@H](C)[C@H](NC(=O)[C@@H]1CCCN1C(=O)[C@H](CCCNC(=N)N)NC(=O)[C@@H]1CCCN1C(=O)[C@H](Cc1cnc[nH]1)NC(=O)[C@H](CO)NC(=O)[C@@H](NC(=O)[C@@H]1CCCN1C(=O)[C@H](CCCNC(=N)N)NC(=O)[C@@H]1CCCN1C(=O)[C@H](CO)NC(=O)[C@H](Cc1ccc(O)cc1)NC(=O)[C@@H]1CCCN1C(=O)[C@H](CCCNC(=N)N)NC(=O)[C@@H]1CCCN1C(=O)[C@H](CCCNC(=N)N)NC(=O)CCCCCNC(=O)[C@@H](N)CCCNC(=N)N)[C@@H](C)O)C(=O)N[C@@H](CCCNC(=N)N)C(=O)N[C@H](C(=O)N[C@@H](CS)C(=O)N[C@H](C(=O)N[C@@H](CS)C(=O)N[C@H](C(=O)N[C@H](C(=O)N[C@@H](C)C(=O)N[C@@H](CS)C(=O)N[C@@H](C)C(=O)N[C@@H](CS)C(=O)N[C@H](C(N)=O)[C@@H](C)O)[C@@H](C)O)[C@@H](C)O)[C@@H](C)O)C(C)C (H-R[Ahx]RPRPYSPRPTSHPRPIRVCTCTTACACT-NH2) | > 64 | > 64 | 8 to 16 | > 64 | 64 | > 64 | > 64 | > 64 | < 1 | > 64 | > 64
5 | CC[C@@H](C)[C@@H](NC(=O)[C@H]1CCCN1C(=O)[C@@H](CCCNC(=N)N)NC(=O)[C@H]1CCCN1C(=O)[C@@H](Cc1cnc[nH]1)NC(=O)[C@@H](CO)NC(=O)[C@H](NC(=O)[C@H]1CCCN1C(=O)[C@@H](CCCNC(=N)N)NC(=O)[C@H]1CCCN1C(=O)[C@@H](CO)NC(=O)[C@@H](Cc1ccc(O)cc1)NC(=O)[C@H]1CCCN1C(=O)[C@@H](CCCNC(=N)N)NC(=O)[C@H]1CCCN1C(=O)[C@@H](CCCNC(=N)N)NC(=O)CCCCCNC(=O)[C@H](N)CCCNC(=N)N)[C@H](C)O)C(=O)N[C@H](CCCNC(=N)N)C(=O)N[C@@H](C(=O)N[C@H](CSC1CC(=O)N(CCC(=O)NCCOCCOC(=O)N[C@H](CS)C(=O)N[C@@H](C(=O)N[C@H](CS)C(=O)N[C@H](C)C(=O)N[C@@H](C(=O)N[C@H](C)C(=O)N[C@H](CS)C(=O)N[C@@H](C(=O)N[C@H](CS)C(=O)N[C@@H](C(N)=O)[C@H](C)O)[C@H](C)O)[C@H](C)O)[C@H](C)O)C1=O)C(N)=O)C(C)C (some centres not stated) | > 64 | 32 | 64 | 64 | 8 to 16 | 64 | 32 to 64 | 32 | < 1 | > 64 | ≥ 64
6 | CC[C@H](C)[C@H](NC(=O)[C@H](CCCCN)NC(=O)[C@H]([C@@H](C)CC)N(C(=O)[C@H](CCCNC(=N)N)NC(=O)CCCCCNC(=O)[C@@H](N)CCCNC(=N)N)C(=O)[C@H](CCCNC(=N)N)NC(=O)CCCCCNC(=O)[C@@H](N)CCCNC(=N)N)C(=O)N[C@@H](CC(C)C)C(=O)N[C@@H](Cc1ccccc1)C(=O)N[C@@H](CCC(N)=O)C(=O)N[C@@H](CC(N)=O)C(=O)N[C@@H](CCCNC(=N)N)C(=O)N[C@@H](CCCNC(=N)N)C(=O)N[C@@H](CCSC)C(=O)N[C@@H](CCCCN)C(=O)N[C@@H](Cc1c[nH]c2ccccc12)C(=O)N[C@@H](CCCCN)C(=O)N[C@@H](CCCCN)C(N)=O | 8 | 4 to 8 | > 64 | 8 | 64 | 8 | 16 | 8 | < 1 | 32 to 64 | > 64
7 | CC[C@H](C)[C@H](NC(=O)[C@H](CCCCN)NC(=O)[C@H]([C@@H](C)CC)N(C(=O)[C@H](CCCNC(=N)N)NC(=O)CCCCCNC(=O)[C@@H](N)CCCNC(=N)N)C(=O)[C@H](CCCNC(=N)N)NC(=O)CCCCCNC(=O)[C@@H](N)CCCNC(=N)N)C(=O)N[C@@H](CC(C)C)C(=O)N[C@@H](Cc1ccccc1)C(=O)N[C@@H](CCC(N)=O)C(=O)N[C@@H](CC(N)=O)C(=O)N[C@@H](CCCNC(=N)N)C(=O)N[C@@H](CCCNC(=N)N)C(=O)N[C@@H](CCSC)C(=O)N[C@@H](CCCCN)C(=O)N[C@@H](Cc1c[nH]c2ccccc12)C(=O)N[C@@H](CCCCN)C(=O)N[C@@H](CCCCN)C(=O)N[C@@H](CSC1CC(=O)N(CCC(=O)NCCOCCOC(=O)N[C@@H](CS)C(=O)N[C@H](C(=O)N[C@@H](CS)C(=O)N[C@H](C(=O)N[C@H](C(=O)N[C@@H](C)C(=O)N[C@@H](CS)C(=O)N[C@@H](C)C(=O)N[C@@H](CS)C(=O)N[C@H](C(N)=O)[C@@H](C)O)[C@@H](C)O)[C@@H](C)O)[C@@H](C)O)C1=O)C(N)=O (some centres not stated) (I: X3-KILFQNRRMKWKKC-NH2 / II: [X2]CTCTTACACT-NH2; linker I:14-II:N via Succinimide(1-C2H4CO,3-yl)) | 32 | 4 to 8 | 8 to 16 | 16 | 64 | 32 | 16 | 32 | < 1 | > 64 | 16 to 32
